Hits are enriched below; roughly 2.2% of the tested compounds scored in any of these assays.
ARFGAP1 inh: inhibitors of rat ARFGAP1. Q62848. Arfgap1-stimulated ARF1 GTP hydrolysis, GDP FP detection. inhibition, % at 16.5 µM. actives 0.26% (n = 360,000). AID 651572;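 active = inhibition above a per-plate limit, mean inhibition of low control wells plus 3 SD, cut at about 25% in these data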
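Material: truncated rat Arfgap1 GAP domain; Incubation: compound-enzyme preincubation 20 min, reaction 120 min, detection 60 min, 25 °C; Read-out: percent inhibition of Arfgap1-stimulated GTP hydrolysis; Technique: FP, GDP Alexa 633 tracer displaced from anti-GDP antibody, 620/688 nm; Controls: No-Arfgap1 wells (100%) versus DMSO full-reaction wells (0%); Replication: single well per compound.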
NadD inh: blocks S. aureus nicotinate mononucleotide adenylyltransferase; purified NadD enzyme, colorimetric absorbance read-out; inhibition, % at 20 µM; actives 0.78% (n = 360,000); AID 602399; in the data active = inhibition above about 26%
rCAG binder: molecules binding r(CAG) RNA repeats; r(CAG) RNA repeat, TO-PRO-1 dye displacement fluorescence; inhibition, % at 3 µM; actives 1.3% (n = 370,000); AID 651821;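 active = inhibition above the plate cutoff, the mean of all test compounds on that plate plus 3 SD, cut at about 35% in these data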;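 also: higher means more dye released from RNA so lower well fluorescence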
ASAP1 inh: ASAP1 ArfGAP inhibition. Q9ULH1. ASAP1-stimulated ARF1 GTP hydrolysis, GDP FP detection. inhibition, % at 16.5 µM. actives 0.19% (n = 360,000); in the data active = inhibition above about 25%
Target sequence (Q9ULH1 325-724 limits assumed): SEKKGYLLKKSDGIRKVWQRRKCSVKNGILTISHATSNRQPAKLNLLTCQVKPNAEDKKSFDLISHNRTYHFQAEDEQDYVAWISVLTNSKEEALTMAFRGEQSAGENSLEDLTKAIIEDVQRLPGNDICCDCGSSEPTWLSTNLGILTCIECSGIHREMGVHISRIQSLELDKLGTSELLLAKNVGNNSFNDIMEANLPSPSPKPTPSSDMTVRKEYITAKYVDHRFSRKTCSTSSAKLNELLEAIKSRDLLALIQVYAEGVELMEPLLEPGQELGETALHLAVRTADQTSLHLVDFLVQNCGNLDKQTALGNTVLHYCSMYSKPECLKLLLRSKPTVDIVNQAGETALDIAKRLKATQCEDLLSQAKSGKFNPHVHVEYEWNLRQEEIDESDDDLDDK
NadD conf: NadD (S. aureus) inhibition, single concentration confirmation. shares compounds with NadD inh. actives 13% (n = 2,000). AID 624309. purified S. aureus NadD, colorimetric enzyme assay. inhibition, % at 20 µM; in the data active = inhibition mostly above about 42%, no sharp cut-off; inactive = mostly below about 42%
Of the large screens only hits and unclear results are named; the others gave an inactive call (follow-up assays come after a bar, where shown).

COc1cc(OC)cc(-c2c(-c3cccs3)c3cc(-c4ccc(SC)cc4)ccc3n2C)c1	none
COC/C=C/C1=CC2=CC(=O)C(C)(OC(=O)c3cnc4ccccc4n3)C(=O)C2=CN1c1ccc(OC)cc1 (centres undefined)	NadD inh 33.3 | NadD conf inactive
O=C1NC[C@@H](CCCCN2C[C@H](Cc3ccccc3)N(Cc3ccccc3)C(=O)C2=O)N(Cc2ccccc2)C1=O	none
Cn1c2ccccc2c(=O)c2cc(C#CC3=CCCCC3)ccc21	NadD inh 32 | NadD conf inactive
CCN(CC)C(=O)CC[C@@H]1CC[C@]2(CCCN(Cc3ccncc3)C2)O1	none (no result: ARFGAP1 inh, NadD inh, ASAP1 inh)
COc1cccc(C(C(=O)NCc2ccccc2)N2CCN(c3cccc(C)c3C)CC2)c1OC (centres undefined)	none (no result: NadD inh)
CCOc1ccc(-n2c(SCC(=O)Nc3ccccc3-c3ccccc3)nnc2-c2ccncc2)cc1	none (no result: ARFGAP1 inh, NadD inh, ASAP1 inh)
CC(=O)c1ccc(N2CCN(C(=O)CCCn3c(=S)[nH]c4cc5c(cc4c3=O)OCO5)CC2)cc1	NadD inh 46 | NadD conf inactive
O=C(N/N=C/c1ccc2c(c1)OCO2)c1sc2cc(Cl)ccc2c1Cl	none
COc1ccc(N2CSC3=C(C#N)C(c4cccs4)CC(=O)N3C2)cc1 (centres undefined)	none
O=C(c1ccco1)N1N=C(c2ccco2)CC1c1ccc(Cl)cc1Cl (centres undefined)	NadD inh 31 | NadD conf inactive
COc1ccccc1-c1cc2nc(-c3ccccc3)cc(N3CCN(C(=O)c4ccco4)CC3)n2n1	NadD inh 41 | NadD conf inactive
CCOC(=O)c1cc(-c2ccc(N3C(c4ccsc4)=Cc4ccccc4C3CC(C)=O)cc2)cc([N+](=O)[O-])c1 (centres undefined)	NadD inh 32 | NadD conf inactive
NS(=O)(=O)c1cccc(NC(=O)COC(=O)c2cc(-c3ccc(Cl)cc3)nc3ccccc23)c1	NadD inh 32 | NadD conf inactive
CCN(CC)S(=O)(=O)c1cc(NC(=O)COC(=O)C2CCC2)ccc1C	none
CCOC(=O)Nc1ccc2c(CN3CCN(S(=O)(=O)c4ccc(C(C)C)cc4)CC3)cc(=O)oc2c1	NadD inh 50 | NadD conf inactive
O=C(Nc1ccc(-c2nc3ccccc3o2)cc1)c1cc(-n2cnnc2)ccc1Cl	none
O=C(NCc1cccs1)c1ccc2nc([C@@H]3O[C@H](CO)[C@H](O)[C@H](O)[C@H]3O)[nH]c2c1	none
Cc1cc([N+](=O)[O-])ccc1-c1ccc(/C=N/NC(=O)c2ccc(Br)o2)o1	NadD inh 31 | NadD conf inactive
CCc1cccc2c1NC(=O)C21N2CCCC2C(C(=O)c2ccc3ccccc3c2)C12C(=O)Nc1ccccc12 (centres undefined)	NadD inh 39 | NadD conf 52
Cc1ccc(C(=O)/C=C/Nc2ccc3c(c2)OCO3)cc1	none
COc1ccc(Cn2c(SCc3ccc(C)cc3)nc3cc(OC)c(OC)cc3c2=N)cc1Cl	NadD inh 51 | NadD conf inactive
CCOC(=O)c1c(NC(=O)C(NCCN(C)C)c2ccccc2)sc2c1CCCC2 (centres undefined)	none
COc1cc(OC)cc(-c2c(-c3cccs3)c3cc(-c4ccc(OCc5ccccc5)cc4)ccc3n2C)c1	NadD inh 46 | NadD conf inactive
O=c1[nH]c(Cn2nnc(-c3ccccc3)n2)nc2scc(-c3ccccc3)c12	NadD inh 30 | NadD conf inactive
CCCCC1=CC2=CC(=O)C(C)(OC(=O)CCc3ccccc3)C(=O)C2=CO1 (centres undefined)	NadD inh 66 | NadD conf 39
Cc1cccc(NC(=O)c2nc[nH]c2C(=O)NCc2ccccc2)c1	none
Cc1ccc(/C=C/c2nc3sc(C(=O)O)c(C)c3c(=O)[nH]2)cc1[N+](=O)[O-]	NadD inh 35.8 | NadD conf inactive
Fc1cc(F)c(F)c(SCCc2ccncc2)c1F	NadD inh 25 | NadD conf inactive
CC(C)C[C@H]1COc2cc(Br)ccc2S(=O)(=O)N1Cc1cn(Cc2ccco2)nn1	none (no result: ARFGAP1 inh, NadD inh, ASAP1 inh)
COCCCNC(=O)CN1C(=O)C2CCCCN2C(=O)c2ccccc21 (centres undefined)	none (no result: ARFGAP1 inh, NadD inh, ASAP1 inh)
